Laboratory results taken from publication PMC3180826 (ACS chemical neuroscience, 2010).
Positions count from the first letter of the chain named.

Assays:
hM2 = molecular target: T1, hM2 (Homo sapiens, UniProt P08172); experiment: Calcium mobilization assay, agonist mode, M2; format: cell-based; conditions: up to 30 μM
T1 sequence (P08172 1-466): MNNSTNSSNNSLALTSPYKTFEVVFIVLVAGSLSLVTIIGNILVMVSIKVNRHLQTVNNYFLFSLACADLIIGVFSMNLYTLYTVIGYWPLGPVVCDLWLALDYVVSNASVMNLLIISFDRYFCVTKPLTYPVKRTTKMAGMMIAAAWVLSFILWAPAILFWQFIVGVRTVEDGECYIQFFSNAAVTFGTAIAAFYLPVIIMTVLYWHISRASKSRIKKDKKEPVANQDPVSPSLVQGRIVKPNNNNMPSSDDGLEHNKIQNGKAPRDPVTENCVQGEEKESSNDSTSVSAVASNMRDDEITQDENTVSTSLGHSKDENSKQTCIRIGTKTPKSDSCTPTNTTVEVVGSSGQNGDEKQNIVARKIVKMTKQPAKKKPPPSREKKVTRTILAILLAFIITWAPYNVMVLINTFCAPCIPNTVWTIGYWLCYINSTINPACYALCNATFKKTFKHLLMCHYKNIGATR
In short: (§1)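 CHO-K1 cells stably expressing hM2/Gqi5 or rM4/Gqi5 (6 × 10^4 cells/well), or hM3 or hM5 (5 × 10^4 cells/well), were cultured overnight at 37 °C in 5% CO2. Cells were loaded with 2 μM Fluo-4 AM for 1 h at 37 °C in HBSS with 20 mM HEPES and 2.5 mM probenecid, pH 7.4. Eight-point test compound concentration series were added at 19 s of a 130 s read. Calcium flux was read as fluorescence fold over basal.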

hM3 = hM3 (Homo sapiens, UniProt P20309); experiment: Calcium mobilization assay, agonist mode, M3; format: cell-based; conditions: up to 30 μM
Chain of hM3 (P20309 whole entry): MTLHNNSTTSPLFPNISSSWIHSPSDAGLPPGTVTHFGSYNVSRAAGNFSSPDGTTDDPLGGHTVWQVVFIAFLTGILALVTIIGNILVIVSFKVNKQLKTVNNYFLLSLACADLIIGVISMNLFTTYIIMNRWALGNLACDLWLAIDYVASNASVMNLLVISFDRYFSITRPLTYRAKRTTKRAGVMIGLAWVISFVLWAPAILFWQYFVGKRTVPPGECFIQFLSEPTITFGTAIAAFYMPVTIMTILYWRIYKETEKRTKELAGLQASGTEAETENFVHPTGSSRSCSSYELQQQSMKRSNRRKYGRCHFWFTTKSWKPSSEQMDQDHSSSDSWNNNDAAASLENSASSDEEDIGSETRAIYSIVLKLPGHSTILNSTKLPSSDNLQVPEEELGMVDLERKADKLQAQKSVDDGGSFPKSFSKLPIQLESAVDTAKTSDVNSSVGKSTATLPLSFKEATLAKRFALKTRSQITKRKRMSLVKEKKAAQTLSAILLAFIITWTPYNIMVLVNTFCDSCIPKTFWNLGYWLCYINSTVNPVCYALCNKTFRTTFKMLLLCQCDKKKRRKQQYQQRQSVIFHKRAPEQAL
In short: as §1

[1] = Plasma-brain exposure profile PK study; format: in vivo; conditions: rat
In short: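 Test compound was dissolved in sterile water at 5 mg/mL and dosed at 10 mg/kg ip in male Sprague–Dawley rats (225–250 g). Plasma and brain were collected at 0.5, 1, 2, 4 and 8 h, with three rats per time point. Brains were homogenized 1:3 in PBS, and samples were extracted by acetonitrile/0.1% formic acid precipitation with internal standard. Quantification was by LC-MS/MS SRM (10–2000 ng/mL calibration), with noncompartmental analysis.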

M1 = molecular target: T2, M1 (Rattus norvegicus, UniProt P08482); experiment: [3H]-NMS competition binding, M1 CHO membranes; conditions: concentrations well above those required to fully activate M1
T2 sequence (P08482 1-460): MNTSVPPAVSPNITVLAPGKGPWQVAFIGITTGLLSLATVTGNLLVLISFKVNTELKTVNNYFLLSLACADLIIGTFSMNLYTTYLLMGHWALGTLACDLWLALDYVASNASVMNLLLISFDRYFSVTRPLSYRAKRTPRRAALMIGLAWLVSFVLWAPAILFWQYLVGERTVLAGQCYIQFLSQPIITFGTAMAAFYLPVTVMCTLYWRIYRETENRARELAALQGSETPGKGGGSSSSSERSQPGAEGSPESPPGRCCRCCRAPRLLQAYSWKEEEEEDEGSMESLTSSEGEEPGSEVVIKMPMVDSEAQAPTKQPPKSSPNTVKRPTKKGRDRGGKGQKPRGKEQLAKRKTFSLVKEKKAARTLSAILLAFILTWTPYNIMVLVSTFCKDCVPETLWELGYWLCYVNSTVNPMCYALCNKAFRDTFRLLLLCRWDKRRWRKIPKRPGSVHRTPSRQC

rM1 K392D = molecular target: T3, rM1 K392D (Rattus norvegicus, UniProt P08482, K392D); experiment: Calcium mobilization, rM1 K392D mutant CHO-K1 cells; format: cell-based; conditions: compared with wt rM1
T3 sequence (P08482 1-460 K392D): T2 sequence (P08482 1-460) with K392D
In short: (§2)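 CHO-K1 cells were transiently transfected overnight at 37 °C with 10 μg of mutant rat M1 cDNA in pcDNA3.1+ using Fugene 6, then plated for the calcium assay. They were loaded with 2 μM Fluo-4 AM for 1 h at 37 °C in HEPES/probenecid-buffered HBSS, pH 7.4. Test compound dose–response series were added at 19 s. Calcium mobilization was measured as fluorescence increase over basal.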

rM1 E397D = molecular target: T4, rM1 E397D (Rattus norvegicus, UniProt P08482, E397D); experiment: Calcium mobilization, rM1 E397D mutant CHO-K1 cells; format: cell-based; conditions: compared with wt rM1
T4 sequence (P08482 1-460 E397D): T2 sequence (P08482 1-460) with E397D
In short: as §2

- agonist activity at M2 (hM2): no activity
- agonist activity at M3 (hM3): no activity
- brain level ([1]; 10 mg/kg i.p., brain): 14490.12 ± 2663.82 ng/mL
- plasma level ([1]; 10 mg/kg i.p., plasma): 311.86 ± 20.77 ng/mL
- central penetrance ([1]; i.p. administration): centrally-penetrant
- reduction of [3H]-NMS binding to M1 (M1): did not reduce
- functional activity at K392D mutant (rM1 K392D): comparable results to wt rM1
- functional potency at E397D mutant (rM1 E397D): Not much potency appeared to be lost
Structure (SMILES): CCOC(=O)N1CCC(NCCNC(=O)c2ccccc2)CC1 [VU0184670, ethyl 4-(2-benzamidoethylamino)piperidine-1-carboxylate]
